The source made the active and inactive calls. The calls are words filed in the database; no cut-off is given here.
Columns and labels:
HeLa = experiment: Cell cycle arrest in human HeLa cells assessed as reduction in G2/M phase after 24 hrs by FACS analysis; assay type: functional, cell-based
How it was run: (§1)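 HeLa or KYSE150 cells (5×10^5) were exposed for 24 h to 10 or 100 μM in RPMI 1640 with 10% FBS, then trypsinized. Cells were fixed in ice-cold 70% ethanol, PBS-washed and stained with propidium iodide (10 μg/mL) plus RNase A (0.2 mg/mL) for 30 min at 25 °C. Phase distribution was read by flow cytometry.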

[1] = Cell cycle arrest in human KYSE-150 cells assessed as reduction in G2/M phase after 24 hrs by FACS analysis; assay type: functional, cell-based; how it was run: as §1
[2] = biological target: Lysine-specific demethylase 7A/7B (Homo sapiens) (UniProt Q9UPP1+Q6ZMT4); experiment: Inhibition of KDM7A/7B in human HeLa cells assessed as H3K27me2 level at GI50 after 24 hrs by Western blot analysis; assay type: cell-based
Chain of Lysine-specific demethylase 7A/7B (Homo sapiens) (Q6ZMT4 whole entry, looked up): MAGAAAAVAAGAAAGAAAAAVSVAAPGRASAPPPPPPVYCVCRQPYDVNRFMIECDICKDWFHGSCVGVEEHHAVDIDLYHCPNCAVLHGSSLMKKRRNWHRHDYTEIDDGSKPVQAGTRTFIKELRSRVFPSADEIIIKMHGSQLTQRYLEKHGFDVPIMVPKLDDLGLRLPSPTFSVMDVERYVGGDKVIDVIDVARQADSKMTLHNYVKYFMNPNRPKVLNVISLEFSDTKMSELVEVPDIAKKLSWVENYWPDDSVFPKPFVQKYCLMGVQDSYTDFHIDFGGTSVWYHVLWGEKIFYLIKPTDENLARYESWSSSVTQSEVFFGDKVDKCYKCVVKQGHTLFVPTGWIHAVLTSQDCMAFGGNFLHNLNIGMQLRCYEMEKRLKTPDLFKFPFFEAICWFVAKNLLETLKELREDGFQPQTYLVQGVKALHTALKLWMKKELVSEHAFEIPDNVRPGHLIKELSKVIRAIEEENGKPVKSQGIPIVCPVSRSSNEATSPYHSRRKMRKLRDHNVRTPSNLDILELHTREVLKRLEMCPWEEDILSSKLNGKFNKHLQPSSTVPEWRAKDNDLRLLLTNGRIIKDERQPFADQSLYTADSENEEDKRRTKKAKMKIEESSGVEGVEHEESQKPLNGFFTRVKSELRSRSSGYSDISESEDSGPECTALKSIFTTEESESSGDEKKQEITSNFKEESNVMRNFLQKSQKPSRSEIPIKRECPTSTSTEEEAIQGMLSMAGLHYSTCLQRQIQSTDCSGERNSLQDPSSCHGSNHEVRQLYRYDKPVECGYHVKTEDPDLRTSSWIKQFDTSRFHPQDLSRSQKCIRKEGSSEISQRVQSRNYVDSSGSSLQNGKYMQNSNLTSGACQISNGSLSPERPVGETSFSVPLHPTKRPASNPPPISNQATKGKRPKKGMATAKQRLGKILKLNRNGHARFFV
Chain of Lysine-specific demethylase 7A/7B (Homo sapiens) (Q9UPP1 whole entry, looked up): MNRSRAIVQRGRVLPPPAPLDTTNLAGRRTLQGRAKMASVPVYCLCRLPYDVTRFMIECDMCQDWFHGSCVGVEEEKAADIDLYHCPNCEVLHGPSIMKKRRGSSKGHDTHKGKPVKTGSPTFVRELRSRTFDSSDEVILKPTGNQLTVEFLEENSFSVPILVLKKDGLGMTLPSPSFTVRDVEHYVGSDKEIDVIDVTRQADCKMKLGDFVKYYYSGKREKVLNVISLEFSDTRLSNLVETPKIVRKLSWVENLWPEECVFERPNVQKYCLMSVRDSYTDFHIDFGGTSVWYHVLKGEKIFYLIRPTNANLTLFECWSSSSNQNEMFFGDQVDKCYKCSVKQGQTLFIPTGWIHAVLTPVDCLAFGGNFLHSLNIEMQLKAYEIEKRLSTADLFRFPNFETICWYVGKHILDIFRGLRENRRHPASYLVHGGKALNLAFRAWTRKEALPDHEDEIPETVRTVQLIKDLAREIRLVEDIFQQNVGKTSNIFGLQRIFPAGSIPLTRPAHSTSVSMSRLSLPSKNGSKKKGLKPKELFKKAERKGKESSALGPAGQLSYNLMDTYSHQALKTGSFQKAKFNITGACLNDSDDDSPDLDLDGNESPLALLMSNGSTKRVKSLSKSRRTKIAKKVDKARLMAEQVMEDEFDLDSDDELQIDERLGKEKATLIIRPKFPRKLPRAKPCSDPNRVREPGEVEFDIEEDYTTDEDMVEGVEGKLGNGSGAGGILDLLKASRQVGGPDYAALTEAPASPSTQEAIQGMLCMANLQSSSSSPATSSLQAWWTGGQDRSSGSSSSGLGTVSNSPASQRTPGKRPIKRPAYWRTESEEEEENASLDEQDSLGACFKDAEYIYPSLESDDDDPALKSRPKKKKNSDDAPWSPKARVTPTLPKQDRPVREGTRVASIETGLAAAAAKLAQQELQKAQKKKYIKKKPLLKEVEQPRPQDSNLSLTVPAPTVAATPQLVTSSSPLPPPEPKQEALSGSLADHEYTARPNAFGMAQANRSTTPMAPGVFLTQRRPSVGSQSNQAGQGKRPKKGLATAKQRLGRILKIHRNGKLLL
How it was run: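 Cells (5×10^5) were treated for 24 h in OPTI-MEM and lysed in SDS buffer. Equal protein amounts, set by Bradford assay, were resolved on 4–20% SDS-PAGE and blotted. Blots were probed with anti-H3K27me2 (1:1000) and anti-H3 (1:100000) as loading reference, detected with an HRP secondary antibody, and visualized by ECL.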

N2a = experiment: Growth inhibition of mouse N2A cells after 48 hrs by MTT assay; assay type: functional
How it was run: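 Cells were seeded at 5000/well in RPMI 1640 with 10% FBS and allowed to attach overnight, then exposed for 48 h at 37 °C in 5% CO2. MTT was added for 3 h, and the dye was solubilized in HCl–2-propanol and read at 560 nm (reference 750 nm).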

inhibition [2]: Active
SMILES: O=C(O)CCN(O)C(=O)CCCCCCCCC1CC1
Activity (HeLa): Dose-dependent effect
Activity [1]: Dose-dependent effect
GI50 (N2a): 86 µM
